Here are results for 12 compounds from ChEMBL document CHEMBL1122206, “Use of adenine nucleotide derivatives to assess the potential of exo-active-site-directed reagents as species- or isozyme-specific enzyme inactivators. 5. Interactions of adenosine 5'-triphosphate derivatives with rat pyruvate kinases, Escherichia coli thymidine kinase, and yeast and rat …” (1982).

The target of assay [1] is T1, Hexokinase-1 (Rattus norvegicus) (UniProt P05708).
T1 sequence (whole entry): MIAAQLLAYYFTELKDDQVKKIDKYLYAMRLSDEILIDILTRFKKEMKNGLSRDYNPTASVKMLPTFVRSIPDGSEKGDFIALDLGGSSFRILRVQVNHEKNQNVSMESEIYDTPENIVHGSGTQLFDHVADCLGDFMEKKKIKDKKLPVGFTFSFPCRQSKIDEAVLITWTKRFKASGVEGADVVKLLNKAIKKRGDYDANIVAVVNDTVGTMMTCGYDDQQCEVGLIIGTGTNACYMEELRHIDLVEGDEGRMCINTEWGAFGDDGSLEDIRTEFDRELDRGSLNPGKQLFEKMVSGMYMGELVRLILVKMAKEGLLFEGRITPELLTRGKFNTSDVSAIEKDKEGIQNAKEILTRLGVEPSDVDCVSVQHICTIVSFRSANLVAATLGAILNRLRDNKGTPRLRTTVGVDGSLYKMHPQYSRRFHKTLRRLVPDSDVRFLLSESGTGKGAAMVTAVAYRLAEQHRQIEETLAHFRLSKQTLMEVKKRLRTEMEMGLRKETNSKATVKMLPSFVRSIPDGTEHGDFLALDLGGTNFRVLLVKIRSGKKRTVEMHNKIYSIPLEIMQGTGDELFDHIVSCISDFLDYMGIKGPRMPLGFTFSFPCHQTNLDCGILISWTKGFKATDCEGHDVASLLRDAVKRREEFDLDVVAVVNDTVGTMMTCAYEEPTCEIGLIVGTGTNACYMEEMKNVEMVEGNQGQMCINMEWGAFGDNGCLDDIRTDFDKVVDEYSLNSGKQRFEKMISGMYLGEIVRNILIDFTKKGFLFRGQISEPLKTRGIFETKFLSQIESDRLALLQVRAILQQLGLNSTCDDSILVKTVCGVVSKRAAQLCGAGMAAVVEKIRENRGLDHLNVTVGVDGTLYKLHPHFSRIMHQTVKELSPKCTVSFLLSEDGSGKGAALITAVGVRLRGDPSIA
Put plainly: Time dependent inhibition of Hexokinase type I activity after 6 h, at 22 degrees celsius, at 5 mM compound.

In assay [2] the target is T2, Hexokinase-2 (Rattus norvegicus) (UniProt P27881).
T2 sequence (whole entry): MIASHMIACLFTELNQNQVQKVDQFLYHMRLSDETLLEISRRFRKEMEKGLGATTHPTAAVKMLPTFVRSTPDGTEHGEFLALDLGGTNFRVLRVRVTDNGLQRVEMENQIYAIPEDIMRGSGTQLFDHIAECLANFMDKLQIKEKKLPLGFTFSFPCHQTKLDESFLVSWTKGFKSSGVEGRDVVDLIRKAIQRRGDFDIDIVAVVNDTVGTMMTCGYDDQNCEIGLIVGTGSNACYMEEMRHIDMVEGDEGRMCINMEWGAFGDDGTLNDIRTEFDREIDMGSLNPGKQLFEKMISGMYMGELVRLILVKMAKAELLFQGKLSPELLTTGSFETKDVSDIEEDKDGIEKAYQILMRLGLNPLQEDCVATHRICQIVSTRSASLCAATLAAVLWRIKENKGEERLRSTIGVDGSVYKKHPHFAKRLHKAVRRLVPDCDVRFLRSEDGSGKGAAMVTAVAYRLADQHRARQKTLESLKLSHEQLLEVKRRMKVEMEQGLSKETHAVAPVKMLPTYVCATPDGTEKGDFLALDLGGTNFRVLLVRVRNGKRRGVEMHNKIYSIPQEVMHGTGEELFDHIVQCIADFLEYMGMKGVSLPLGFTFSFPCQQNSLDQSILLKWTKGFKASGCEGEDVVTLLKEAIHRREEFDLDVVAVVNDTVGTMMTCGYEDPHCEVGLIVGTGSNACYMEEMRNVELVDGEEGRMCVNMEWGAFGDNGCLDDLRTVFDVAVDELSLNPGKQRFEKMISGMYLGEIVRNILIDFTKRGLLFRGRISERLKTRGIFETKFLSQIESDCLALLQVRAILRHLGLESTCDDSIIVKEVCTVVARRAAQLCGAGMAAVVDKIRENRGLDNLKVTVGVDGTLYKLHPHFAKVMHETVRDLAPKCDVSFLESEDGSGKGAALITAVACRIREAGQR
Put plainly: Time dependent inhibition of hexokinase 2 activity after 6 h, at 5 mM compound.

Assay [3] concerns the target T3, Hexokinase-3 (Rattus norvegicus) (UniProt P27926).
T3 sequence (whole entry): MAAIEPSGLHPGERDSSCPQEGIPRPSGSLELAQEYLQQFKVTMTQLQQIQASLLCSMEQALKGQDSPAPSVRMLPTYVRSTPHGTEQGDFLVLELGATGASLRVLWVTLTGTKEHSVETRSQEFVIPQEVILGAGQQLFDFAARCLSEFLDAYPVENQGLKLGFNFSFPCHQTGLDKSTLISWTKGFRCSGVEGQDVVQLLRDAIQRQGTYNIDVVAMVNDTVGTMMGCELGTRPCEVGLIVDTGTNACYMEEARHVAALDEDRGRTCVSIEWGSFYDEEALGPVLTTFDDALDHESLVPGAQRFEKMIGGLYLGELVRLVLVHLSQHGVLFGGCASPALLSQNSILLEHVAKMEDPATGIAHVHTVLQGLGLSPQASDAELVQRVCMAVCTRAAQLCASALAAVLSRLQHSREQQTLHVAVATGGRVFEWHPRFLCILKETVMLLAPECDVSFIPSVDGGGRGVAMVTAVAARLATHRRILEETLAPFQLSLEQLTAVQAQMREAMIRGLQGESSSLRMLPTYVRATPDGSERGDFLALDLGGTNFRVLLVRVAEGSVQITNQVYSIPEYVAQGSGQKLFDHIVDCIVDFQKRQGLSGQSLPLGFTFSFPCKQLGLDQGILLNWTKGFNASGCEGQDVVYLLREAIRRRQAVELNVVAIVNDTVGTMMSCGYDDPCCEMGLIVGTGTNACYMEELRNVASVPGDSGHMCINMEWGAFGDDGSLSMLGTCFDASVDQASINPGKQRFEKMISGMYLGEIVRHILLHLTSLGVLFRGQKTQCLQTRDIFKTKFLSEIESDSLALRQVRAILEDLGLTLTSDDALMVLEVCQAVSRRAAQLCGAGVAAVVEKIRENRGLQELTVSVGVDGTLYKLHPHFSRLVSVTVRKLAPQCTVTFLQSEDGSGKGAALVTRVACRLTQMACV
In words: Time dependent inhibition of Hexokinase type III activity after 6 h, at 22 degrees celsius, at 5 mM.

A short description of assay [4]: Tested for the velocity of 2.8 mM compound relative to that of 2.8 mM MgATP in the assay. Summed up: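 E. coli TK substrate test. 0.5 h after adding inhibitor, the mixture was diluted to 2.8 mM derivative in thymidine assay medium without ATP and with 1.42 mM MnCl2. Incubated 15 min at 37 °C, in the linear range. [14C]TMP formed was compared with that from 2.8 mM ATP under the same conditions.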

Assay [5] deals with Thymidine kinase (Escherichia coli) (UniProt P23331). Put plainly: Compound was tested for the lose of thymidine kinase activity after 6 hr, at 0 degrees celsius, with 10 mM ATP derivative. values were expressed in percent.
Assay [6] shares this target. In words: Compound was tested for the initial inhibition of thymidine kinase by 1.4 mM compound in the presence of 5.7 mM ATP in Escherichia coli.
Assay [7] addresses T3, Hexokinase-3 (Rattus norvegicus). In words: Substrate activity for rat hexokinase III as 1:1 Mg complex at 5.0 mM. The method, boiled down: (§1)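 Hexokinase activity read at 22 °C as A340 change, coupled to glucose-6-phosphate dehydrogenase, in 0.05 M Tris-HCl pH 7.6 with 6.6 mM MgCl2, 10 mM α-D-glucose and 0.93 mM NADP. Donor was 5.0 mM MgATP derivative (1:1 Mg complex) in place of ATP. Yeast HK was isoelectric-focused. Rat HK I and III came from electrofocused liver extract, HK II from dialysed muscle extract.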

The test system of assay [8] is Saccharomyces cerevisiae. In words: Time dependent inhibition of hexokinase activity after 6 hr, at 22 degrees celsius, with 5 mM ATP derivative in yeast.
Assay [9] addresses T2, Hexokinase-2 (Rattus norvegicus). In words: Substrate activity against Rat hexokinase II as 1:1 Mg complex at 5.0 mM. The method, boiled down:
as §1

Assay [10] deals with T1, Hexokinase-1 (Rattus norvegicus). Put plainly: Substrate activity for rat hexokinase I as 1:1 Mg complex at 5.0 mM. Summed up: as §1
In assay [11] the test system is Saccharomyces cerevisiae. In words: Substrate activity against yeast hexokinase as 1:1 Mg complexes at 5.0 mM. Summed up: as §1
Assay [12] addresses Thymidine kinase (Escherichia coli) (UniProt P23331). In words: Compound was tested for the loss of thymidine kinase activity from Escherichia coli after 6 hr at 0 degrees C at 10 mM.

Molecules are shown by their SMILES.

Sequence of Thymidine kinase (Escherichia coli) (P23331 whole entry, looked up): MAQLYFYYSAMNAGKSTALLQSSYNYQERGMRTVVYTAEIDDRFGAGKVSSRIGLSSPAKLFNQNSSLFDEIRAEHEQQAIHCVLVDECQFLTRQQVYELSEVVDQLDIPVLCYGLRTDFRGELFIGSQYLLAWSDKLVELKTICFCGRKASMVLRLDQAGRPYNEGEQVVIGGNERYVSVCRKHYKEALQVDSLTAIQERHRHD

As to `Nc1ncnc2c1nc(NCCNC(=O)CI)n2[C@@H]1O[C@H](COP(=O)(O)OP(=O)(O)OP(=O)(O)O)[C@@H](O)[C@H]1O`, the inhibition in assay [1], in [2] and in [3] was 0% throughout.

The compound `CN(CCCCCCN(C)c1ncnc2c1ncn2[C@@H]1O[C@H](COP(=O)(O)OP(=O)(O)OP(=O)(O)O)[C@@H](O)[C@H]1O)C(=O)CCCCCNC(=O)CI` displayed a Velocity in assay [4] of 49%. The inhibition came to 0% in assay [5] and 5% in [6].

Turning to `CC(=O)NCCCCCCCCNc1ncnc2c1ncn2[C@@H]1O[C@H](COP(=O)(O)OP(=O)(O)OP(=O)(O)O)[C@@H](O)[C@H]1O`, the Relative velocity in assay [7] was found to be 1.25; in [9], 0.6; in [10], 1.12. The inhibition in [1], in assay [8] and in [3] was 0% in each case.

Consider `Nc1ncnc2c1nc(NCCCCNC(=O)CI)n2[C@@H]1O[C@H](COP(=O)(O)OP(=O)(O)OP(=O)(O)O)[C@@H](O)[C@H]1O`, for which the inhibition in [1], in assay [2] and in assay [3] was 0% throughout.

As for `O=C(CI)NCCCCCCC(=O)NCCCCCCNc1ncnc2c1ncn2[C@@H]1O[C@H](COP(=O)(O)OP(=O)(O)OP(=O)(O)O)[C@@H](O)[C@H]1O`, the inhibition in assay [1] was found to be 0%; in assay [2], 0%; in [8], 0%; in [5] it was 0%; in assay [6] it was 12%. This compound also gave a Velocity in [4] of 41%.

For `O=C(CI)NCCCC(=O)NCCCCCCNc1ncnc2c1ncn2[C@@H]1O[C@H](COP(=O)(O)OP(=O)(O)OP(=O)(O)O)[C@@H](O)[C@H]1O`, the Relative velocity stood at 2.02 in [7], 1 in assay [11], 0.91 in assay [9] and 1.3 in assay [10]. Moreover, the inhibition in [1], in assay [2], in [8], in assay [3], in assay [5] and in assay [6] was 0% each time. Moreover, the Velocity in [4] was 36%.

In the case of `CN(CCCCN(C)c1ncnc2c1ncn2[C@@H]1O[C@H](COP(=O)(O)OP(=O)(O)OP(=O)(O)O)[C@@H](O)[C@H]1O)C(=O)CCCCCCNC(=O)CI`, the Velocity in [4] is 55%. For the same compound, the inhibition came to 0% in assay [8], 0% in assay [5] and 1% in assay [6].

As for `CC(=O)NCCCCCC(=O)N(C)CCCCN(C)c1ncnc2c1ncn2[C@@H]1O[C@H](COP(=O)(O)OP(=O)(O)OP(=O)(O)O)[C@@H](O)[C@H]1O`, in [4], the Velocity came out at 41%. In [12], this compound displayed an inhibition of 0%.

For the compound `O=C(CI)NCCCCCC(=O)NCCCCNc1ncnc2c1ncn2[C@@H]1O[C@H](COP(=O)(O)OP(=O)(O)OP(=O)(O)O)[C@@H](O)[C@H]1O`, the inhibition in assay [1], in assay [8], in assay [3] and in assay [5] was 0% in each case. In addition, in assay [4], the Velocity was determined as 71%.

As for `Nc1ncnc2c1nc(NCCCCCCNC(=O)CI)n2[C@@H]1O[C@H](COP(=O)(O)OP(=O)(O)OP(=O)(O)O)[C@@H](O)[C@H]1O`, the inhibition in assay [1], in assay [2], in [8] and in assay [3] was 0% throughout.

For the compound `Nc1ncnc2c1nc(NCCCCCCCCNC(=O)CI)n2[C@@H]1O[C@H](COP(=O)(O)OP(=O)(O)OP(=O)(O)O)[C@@H](O)[C@H]1O`, the Relative velocity in [7] was 1.81; in assay [11], 0.54; in assay [9] it was 0.82; in assay [10], 1.16. Further, the inhibition in [3] and in assay [12] was 0% in each case.

Consider `O=C(CI)NCCC(=O)NCCCCCCNc1ncnc2c1ncn2[C@@H]1O[C@H](COP(=O)(O)OP(=O)(O)OP(=O)(O)O)[C@@H](O)[C@H]1O`, for which the inhibition is 0% in assay [1]; 0% in assay [2]; 0% in assay [8]; 0% in assay [3]; 0% in assay [5]; 1% in assay [6]. Moreover, the Velocity in assay [4] was determined as 53%.
